# According to ChEMBL document CHEMBL1909519, “L-Proline anchored multicomponent synthesis of novel pyrido[2,3-a]carbazoles; investigation of in vitro antimicrobial, antioxidant, cytotoxicity and structure activity relationship studies” (Eur J Med Chem, 2011):
# Key:
# Staphylococcus aureus [1] = assay: Antibacterial activity against Staphylococcus aureus at 25 ug/ml after 24 hrs by agar disk diffusion assay; format: functional; details: read-out: DIZ
# Outline: (§1)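 Agar well diffusion on nutrient agar against Gram-positive clinical isolates (PSG Hospital, Coimbatore). Compounds in DMSO tested at 0 (control), 25, 50, 75, 100; DMSO as solvent and negative control; ciprofloxacin ([…]) as positive control. Plates incubated 37 ± 2 °C, 24 h; zone of inhibition diameter read in mm.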
# Enterococcus faecalis [2] = assay: Antibacterial activity against Enterococcus faecalis at 25 ug/ml after 24 hrs by agar disk diffusion assay; format: functional; details: read-out: DIZ; outline: as §1
# Escherichia coli [3] = assay: Antibacterial activity against Escherichia coli at 25 ug/ml after 24 hrs by agar disk diffusion assay; format: functional; details: read-out: DIZ
# Outline: (§2)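 Gram-negative clinical isolates (PSG Hospital, Coimbatore) tested by agar well diffusion on nutrient agar. Compounds dissolved in DMSO at 0 (control), 25, 50, 75, 100; DMSO was the negative control and ciprofloxacin ([…]) the positive control. Incubation 37 ± 2 °C for 24 h, then inhibition zone diameter measured in mm.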
# Klebsiella pneumoniae [4] = assay: Antibacterial activity against Klebsiella pneumoniae at 25 ug/ml after 24 hrs by agar disk diffusion assay; format: functional; details: read-out: DIZ; outline: as §2
# Aspergillus niger [5] = assay: Antifungal activity against Aspergillus niger at 25 ug/ml after 48 hrs by agar disk diffusion assay; format: functional; details: read-out: DIZ
# Outline: (§3)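 Fungal isolates (PSG Hospital, Coimbatore) grown on Sabouraud dextrose agar; agar well diffusion with compounds in DMSO at 0 (control), 25, 50, 75, 100. DMSO negative control, fluconazole ([…]) positive control. Plates held 28 ± 2 °C for 48 h; zone of inhibition diameter recorded in mm.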
# Candida albicans [6] = assay: Antifungal activity against Candida albicans at 25 ug/ml after 48 hrs by agar disk diffusion assay; format: functional; details: read-out: DIZ; outline: as §3
# Staphylococcus aureus [7] = assay: Antibacterial activity against Staphylococcus aureus after 24 hrs by agar disk diffusion assay; format: functional; outline: as §1
# Enterococcus faecalis [8] = assay: Antibacterial activity against Enterococcus faecalis after 24 hrs by agar disk diffusion assay; format: functional; outline: as §1
# Escherichia coli [9] = assay: Antibacterial activity against Escherichia coli after 24 hrs by agar disk diffusion assay; format: functional; outline: as §2
# Klebsiella pneumoniae [10] = assay: Antibacterial activity against Klebsiella pneumoniae after 24 hrs by agar disk diffusion assay; format: functional; outline: as §2
# Aspergillus niger [11] = assay: Antifungal activity against Aspergillus niger after 48 hrs by agar disk diffusion assay; format: functional; outline: as §3
# Candida albicans [12] = assay: Antifungal activity against Candida albicans after 48 hrs by agar disk diffusion assay; format: functional; outline: as §3
# A549 = assay: Cytotoxicity against human A549 cells after 48 hrs by SRB assay; format: functional, cell-based; details: A549, 48 h
# Outline: (§4)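 Cells in RPMI-1640 with 10% heat-inactivated FBS, 1 mM NaHCO3, 2 mM L-glutamine, 37 °C, 5% CO2; seeded (B16F10 5 × 10⁴ cells/mL, others 1 × 10⁵ cells/mL), 24 h, then compounds in DMSO at 1.56–50 for 48 h, triplicate wells. TCA fixation, SRB staining 30 min, tris extraction, OD 520 nm; IC50 by linear regression, mean ± SD of three independent experiments; cisplatin positive control.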
# B16-F10 [13] = assay: Cytotoxicity against mouse B16F10 cells after 48 hrs by SRB assay; format: functional, cell-based; details: B16-F10, 48 h; outline: as §4
# [14] = Cytotoxicity against human SK-MEL-12 cells after 48 hrs by SRB assay; format: functional, cell-based; outline: as §4
# SK-OV-3 [15] = assay: Cytotoxicity against human SKOV3 cells after 48 hrs by SRB assay; format: functional, cell-based; details: SK-OV-3, 48 h; outline: as §4
# [16] = tested on: Radical scavenging activity; assay: Antioxidant activity assessed as DPPH radical scavenging activity after 30 mins by micro plate reader; format: functional
# Outline: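 DPPH assay: various compound concentrations brought to volume with ethanol, mixed with 0.1 mM ethanolic DPPH alongside vitamin C standard; shaken 30 min at 24 °C, absorbance read at 517 nm; concentration giving 50% decrease determined.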
# HCT-15 [17] = assay: Cytotoxicity against human HCT15 cells up to 50 ug/ml after 48 hrs by SRB assay; format: functional, cell-based; outline: as §4
# HCT-15 [18] = assay: Cytotoxicity against human HCT15 cells after 48 hrs by SRB assay; format: functional, cell-based; details: HCT-15, 48 h; outline: as §4
# B16-F10 [19] = assay: Ratio of cisplatin IC50 to compound IC50 for mouse B16F10; format: functional
# [20] = Cytotoxicity against human SK-MEL-12 cells up to 50 ug/ml after 48 hrs by SRB assay; format: functional, cell-based; outline: as §4
# SK-OV-3 [21] = assay: Cytotoxicity against human SKOV3 cells up to 50 ug/ml after 48 hrs by SRB assay; format: functional, cell-based; outline: as §4
# Staphylococcus aureus [22] = assay: Antibacterial activity against Staphylococcus aureus at 50 ug/ml after 24 hrs by agar disk diffusion assay; format: functional; details: read-out: DIZ; outline: as §1
# Enterococcus faecalis [23] = assay: Antibacterial activity against Enterococcus faecalis at 50 ug/ml after 24 hrs by agar disk diffusion assay; format: functional; details: read-out: DIZ; outline: as §1
# Escherichia coli [24] = assay: Antibacterial activity against Escherichia coli at 50 ug/ml after 24 hrs by agar disk diffusion assay; format: functional; details: read-out: DIZ; outline: as §2
# Klebsiella pneumoniae [25] = assay: Antibacterial activity against Klebsiella pneumoniae at 50 ug/ml after 24 hrs by agar disk diffusion assay; format: functional; details: read-out: DIZ; outline: as §2
# Aspergillus niger [26] = assay: Antifungal activity against Aspergillus niger at 50 ug/ml after 48 hrs by agar disk diffusion assay; format: functional; details: read-out: DIZ; outline: as §3
# Candida albicans [27] = assay: Antifungal activity against Candida albicans at 50 ug/ml after 48 hrs by agar disk diffusion assay; format: functional; details: read-out: DIZ; outline: as §3
Compound,zone of inhibition at 25 µg/mL (Staphylococcus aureus [1]) [mm],zone of inhibition at 25 µg/mL (Enterococcus faecalis [2]) [mm],zone of inhibition at 25 µg/mL (Escherichia coli [3]) [mm],zone of inhibition at 25 µg/mL (Klebsiella pneumoniae [4]) [mm],zone of inhibition at 25 µg/mL (Aspergillus niger [5]) [mm],zone of inhibition at 25 µg/mL (Candida albicans [6]) [mm],MIC (Staphylococcus aureus [7]) [µg/mL],MIC (Enterococcus faecalis [8]) [µg/mL],MIC (Escherichia coli [9]) [µg/mL],MIC (Klebsiella pneumoniae [10]) [µg/mL],MIC (Aspergillus niger [11]) [µg/mL],MIC (Candida albicans [12]) [µg/mL],IC50 (A549) [µg/mL],IC50 (B16-F10 [13]) [µg/mL],IC50 [14] [µg/mL],IC50 (SK-OV-3 [15]) [µg/mL],IC50 [16] [µg/mL],IC50 (HCT-15 [18]) [µg/mL],also measured
CCOC(=O)c1c(N)nc2c(c1-c1cc3ccccc3nc1Cl)CCc1c-2[nH]c2ccc(C)cc12,25,24,23,26,7,11,25,25,25,25,> 100,> 100,17.6,20.5,27.7,18.6,330.25,,IC50 (HCT-15 [17]): Not Active
Cc1ccc2[nH]c3c(c2c1)CCc1c-3nc(N)c(C#N)c1-c1ccc(Br)cc1,24,23,22,25,6,7,25,25,25,25,> 100,> 100,35,2.84,,,140.21,11,Ratio IC50 (B16-F10 [19]): 2; IC50 [20]: Not Active; IC50 (SK-OV-3 [21]): Not Active
Cc1ccc2[nH]c3c(c2c1)CCc1c-3nc(N)c(C#N)c1-c1cccnc1,,,,,,,50,50,50,50,> 100,> 100,16.1,13.7,16.6,10.6,511.24,47.6,zone of inhibition at 50 µg/mL (Staphylococcus aureus [22]): 20 mm; zone of inhibition at 50 µg/mL (Enterococcus faecalis [23]): 20 mm; zone of inhibition at 50 µg/mL (Escherichia coli [24]): 19 mm; zone of inhibition at 50 µg/mL (Klebsiella pneumoniae [25]): 18 mm; zone of inhibition at 50 µg/mL (Aspergillus niger [26]): 3 mm; zone of inhibition at 50 µg/mL (Candida albicans [27]): 5 mm
